The record followed here is ChEMBL document CHEMBL3797043 (Bioorg Med Chem Lett, 2016).

The test system of test [1] is Mus musculus. Description: Analgesic effect in ICR mouse assessed as tail flick latencies at 50 mg/kg, ip measured 10 to 60 mins post dose by tail flick test. The class given is functional, organism-based. A digest of the protocol: (§1)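 Male ICR mice (18–22 g), blinded observers. Compounds in DMSO stock, diluted in Ringer's solution (final DMSO <10%), given ip in 0.1 mL. Distal 2–3 cm of tail immersed in 52°C ± .5 water; withdrawal latency (s) recorded before dosing and at 10, 20, 30, 45, 60 min after. ≥6 mice per compound per dose; mean ± SEM; two-way ANOVA with Bonferroni test.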

The target in test [2] is Pancreatic elastase (Sus scrofa) (UniProt P08419+P00772). Description: Inhibition of porcine pancreatic elastase at 10 uM using N-Succinyl-ala-ala-ala-p-nitroanilide substrate assessed as reduction in p-nitroaniline release measured over 5 mins. It is filed as protein assay. A digest of the protocol:
(§2)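 Commercial porcine enzymes (liver esterase, pancreatic elastase) assayed in microplates. The mix held enzyme, 100 uM chromogenic substrate, 0.125 M TrisCl and 0.2 mM EDTA at pH 8.0. Each reaction was started by adding substrate. Release of p-nitrophenol (esterase) or p-nitroaniline (elastase) was followed at 400 nm, with control rates linear over at least 5 min.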

A further test deals with T1, Liver carboxylesterase (Sus scrofa, UniProt Q29550).
T1 sequence (Q29550 whole entry): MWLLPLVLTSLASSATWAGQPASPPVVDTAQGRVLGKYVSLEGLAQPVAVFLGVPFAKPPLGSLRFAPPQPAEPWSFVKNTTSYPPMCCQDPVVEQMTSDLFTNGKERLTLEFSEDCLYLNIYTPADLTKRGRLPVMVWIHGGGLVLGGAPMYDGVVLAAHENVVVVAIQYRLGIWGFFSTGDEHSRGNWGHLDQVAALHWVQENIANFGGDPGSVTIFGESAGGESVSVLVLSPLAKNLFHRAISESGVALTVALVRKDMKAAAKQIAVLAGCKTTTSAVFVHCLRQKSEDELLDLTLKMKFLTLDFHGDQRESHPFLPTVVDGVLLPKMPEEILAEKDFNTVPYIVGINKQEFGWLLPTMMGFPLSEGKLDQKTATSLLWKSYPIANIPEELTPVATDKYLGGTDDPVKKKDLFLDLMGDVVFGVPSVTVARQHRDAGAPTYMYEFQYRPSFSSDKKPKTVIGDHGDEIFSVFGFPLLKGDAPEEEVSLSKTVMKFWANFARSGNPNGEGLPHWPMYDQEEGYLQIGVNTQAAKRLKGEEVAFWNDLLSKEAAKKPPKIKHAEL
Description: Inhibition of porcine liver esterase using 4-nitrophenyl butyrate substrate assessed as reduction in p-nitrophenol release measured over 5 mins. A digest of the protocol: as §2

For test [3], the system named is Mus musculus. Kind of test: Analgesic effect in ICR mouse assessed as tail flick latencies at 20 to 100 mg/kg, ip measured 10 to 60 mins post dose by tail flick test. The class given is functional, organism-based. In outline: as §1
Test [4] addresses T2, Fatty-acid amide hydrolase 1 (Homo sapiens, UniProt O00519).
T2 sequence (O00519 whole entry): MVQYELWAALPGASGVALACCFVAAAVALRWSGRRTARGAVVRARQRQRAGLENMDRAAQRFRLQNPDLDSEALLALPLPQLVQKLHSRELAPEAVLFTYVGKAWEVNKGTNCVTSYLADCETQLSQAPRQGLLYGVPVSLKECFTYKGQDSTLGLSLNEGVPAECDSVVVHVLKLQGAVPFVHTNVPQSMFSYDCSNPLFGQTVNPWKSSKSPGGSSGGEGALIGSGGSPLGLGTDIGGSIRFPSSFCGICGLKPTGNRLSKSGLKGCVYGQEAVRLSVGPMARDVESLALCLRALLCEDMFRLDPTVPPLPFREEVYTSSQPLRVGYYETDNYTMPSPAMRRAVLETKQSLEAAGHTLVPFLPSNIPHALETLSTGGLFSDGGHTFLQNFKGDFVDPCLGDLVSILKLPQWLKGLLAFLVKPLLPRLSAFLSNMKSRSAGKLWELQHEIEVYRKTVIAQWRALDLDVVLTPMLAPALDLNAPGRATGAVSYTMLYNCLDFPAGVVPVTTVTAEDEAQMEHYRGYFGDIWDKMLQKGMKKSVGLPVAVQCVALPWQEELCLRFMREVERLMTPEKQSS
Kind of test: Inhibition of MBP-fused human recombinant FAAH with truncated N-terminal transmembrane domain expressed in Escherichia coli T7 using D-AMC substrate measured over 40 mins by fluorescence based assay.

The target of test [5] is T3, Fatty-acid amide hydrolase 1 (Homo sapiens) (UniProt O00519).
T3 sequence (whole entry): T2 sequence (O00519 whole entry)
Description: Time dependent inhibition of MBP-fused human recombinant FAAH with truncated N-terminal transmembrane domain expressed in Escherichia coli T7 using D-AMC substrate measured over 40 mins by fluorescence based assay. Particulars: TDE = time-dependent effect. In outline: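 MBP–FAAH (residues 34–579, E. coli) at 3 μg protein per well, 8 pM active enzyme, with 5 μM D-AMC in Tris-Cl/EDTA/0.1% BSA pH 8.0 at 37 °C; DMSO ≤1%. Reactions started with enzyme; fluorescence read at ex 351/em 430 nm over 40 min. […] Ki from IC50 = Ki(1+[S]/Km)+[Et]/2.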

Test [6] deals with T3, Fatty-acid amide hydrolase 1 (Homo sapiens). Description: Inhibition of MBP-fused human recombinant FAAH with truncated N-terminal transmembrane domain expressed in Escherichia coli T7 assessed as enzyme inactivation rate constant using D-AMC substrate incubated for 2 hrs by fluorescence based assay. A digest of the protocol: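 Human FAAH residues 34–579 as an MBP fusion, expressed in E. coli T7 Express with IPTG induction, then purified by amylose affinity and S100 chromatography. Substrate D-AMC at 5 μM final in 125 mM Tris-Cl, 1 mM EDTA, 0.1% BSA, pH 8.0, 37 °C; ex 351/em 430 nm. Apparent first-order k_i' measured at several inhibitor levels and fitted for k_inact and K_i (D-AMC Km 0.52 μM).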

The subject of test [7] is Mus musculus. Kind of test: Analgesic effect in ICR mouse assessed as tail flick latencies at 20 to 40 mg/kg, ip measured 10 to 60 mins post dose by tail flick test. The class given is functional, organism-based. A digest of the protocol: as §1

Calls of active or inactive are those of the source. The rule behind the calls is not given here.

Regarding `O=C(Oc1cccnc1)N1CCC(c2nc(C3=NOC(c4ccccc4)C3)cs2)CC1` (stereo not given), in the test with Mus musculus [1], the result was inactive.
Turning to `O=C(Nc1nccs1)N1CCC(c2nc(C3=NOC(c4ccccc4)C3)cs2)CC1` (stereo not given), the inhibition entry in test [2] is “inactive”. For the same compound, the IC50 on Liver carboxylesterase is > 10000 nM.
Regarding `O=C(Oc1ccc(Cl)cc1)N1CCC(c2nc(C3=NOC(c4ccccc4)C3)cs2)CC1` (stereo not given), the inhibition result in test [2] was “inactive”. Further, the IC50 on Liver carboxylesterase came out at 470 nM.
`N#Cc1ccc(OC(=O)N2CCC(c3nc(C4=NOC(c5ccccc5)C4)cs3)CC2)cc1` (stereo not given): the Activity result in the test with Mus musculus [3] was “Dose-dependent effect”. The result with Mus musculus [1] was Active.
In the case of `O=C(Oc1ccccc1)N1CCC(c2nc(C3=NOC4(CCCc5ccccc54)C3)cs2)CC1` (stereo not given), the Ki in test [4] turned out to be 2.73 nM. In test [5], the inhibition entry was “tde”.
Regarding `O=C(Nc1cccnc1)N1CCC(Cc2cccc(Oc3ccc(C(F)(F)F)cn3)c2)CC1`, the K in test [6] stood at 0.0033 s⁻¹.
Consider `COc1ccc(OC(=O)N2CCC(c3nc(C4=NOC(c5ccccc5)C4)cs3)CC2)cc1` (stereo not given), for which, in the test on Mus musculus [1], the result was inactive.
Consider `O=C(Oc1ccccc1Cl)N1CCC(c2nc(C3=NOC(c4ccccc4)C3)cs2)CC1` (stereo not given), for which the inhibition result in test [2] was “inactive”. Besides, the IC50 on Liver carboxylesterase amounted to 870 nM.
`O=C(Nc1cnccn1)N1CCC(c2nc(C3=NOC(c4ccccc4)C3)cs2)CC1` (stereo not given): the outcome in the test with Mus musculus [7] was inactive. In addition, in the test on Mus musculus [1], the result was Active.
With `O=C(Nc1cccnn1)N1CCC(c2nc(C3=NOC(c4ccccc4)C3)cs2)CC1` (stereo not given), in the test with Mus musculus [7], the outcome was inactive. Moreover, the outcome in the test with Mus musculus [1] was Active.
In the case of `O=C(Oc1ccccc1)N1CCC(c2nc(C3=NOC(c4ccccc4)C3)cs2)CC1` (stereo not given), the result in the test with Mus musculus [7] was inactive. Further, in the test on Mus musculus [1], the outcome was Active. Moreover, the inhibition result in test [2] was “inactive”. Also, the IC50 at Liver carboxylesterase is 2400 nM.
Consider `Cc1ccccc1OC(=O)N1CCC(c2nc(C3=NOC(c4ccccc4)C3)cs2)CC1` (stereo not given), for which the inhibition result in test [2] is “inactive”. For the same compound, at Liver carboxylesterase, the concentration for half-maximal inhibition (IC50) came to 840 nM.
Consider `O=C(Nc1ccccc1)N1CCC(c2nc(C3=NOC(c4ccccc4)C3)cs2)CC1` (stereo not given), for which the inhibition result in test [2] was “inactive”. Also, the IC50 at Liver carboxylesterase was 5600 nM.
